“And” between values parts separate entries of the source, which are not always exact repeats. Equal values may be shown once.
Key:
Type in all cases: toxicity, cell-based
[1] = test system: U2OS; assay: Multiplex assay against U2OS; details: human, number of replicates 2
Method in brief: (§1)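 On a CQ1 microscope at 37°C and 5% CO2, live cells were imaged after compound addition. They had been stained at seeding with Hoechst33342, BioTracker Green Microtubule Cytoskeleton Dye, MitoTracker Red and Annexin V Alexa Fluor 680. CellPathfinder machine-learning gating assigned cells to Hoechst high-intensity objects or normal cells, normal cells to healthy, pyknosed or fragmented nuclei, and pyknosed cells to mitotic or apoptotic. Tubulin, mitochondrial-mass and membrane-permeability phenotypes are per cents of healthy-nucleus cells.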

[2] = test system: HEK-293T; assay: Multiplex assay against HEK293T; details: human, number of replicates 2; method in brief: as §1
[3] = test system: Fibroblast; assay: Multiplex assay against human fibroblast; details: number of replicates 2; method in brief: as §1
[4] = 12 h, 1 µM, compound concentration 1 uM
[5] = 12 h, 10 µM, compound concentration 10 uM
[6] = 24 h, 1 µM, compound concentration 1 uM
[7] = 24 h, 10 µM, compound concentration 10 uM
[8] = 48 h, 1 µM, compound concentration 1 uM
[9] = 48 h, 10 µM, compound concentration 10 uM

CN1CCc2cc(Cl)c(O)cc2[C@@H](c2ccccc2)C1.Cl
Population Apoptotic (%) [1, 4]: 100% and 36% | Population Healthy Nuclei (%) [1, 4]: 58% and 86% | Population Hoechst High Intensity Objects (%) [1, 4]: 0% | Population Membrane Permeable-Phenotype (%) [1, 4]: 0% | Population Mitochondria Different-Phenotype (%) [1, 4]: 0% | Population Normal (%) [1, 4]: 100% | Population Pyknosed Nuclei (%) [1, 4]: 12% and 7% | Population Tubulin-Different-Phenotype (%) [1, 4]: 78% and 88% | Population Apoptotic (%) [1, 5]: 50% and 29% | Population Fragmented Nuclei (%) [1, 5]: 3% and 4% | Population Healthy Nuclei (%) [1, 5]: 75% and 85% | Population Hoechst High Intensity Objects (%) [1, 5]: 0% | Population Membrane Permeable-Phenotype (%) [1, 5]: 0% and 2% | Population Mitochondria Different-Phenotype (%) [1, 5]: 0% | Population Mitotic Cells (%) [1, 5]: 50% and 70% | Population Normal (%) [1, 5]: 100% and 99% | Population Pyknosed Nuclei (%) [1, 5]: 21% and 9% | Population Tubulin-Different-Phenotype (%) [1, 5]: 55% and 80% | Population Apoptotic (%) [1, 6]: 28% and 33% | Population Healthy Nuclei (%) [1, 6]: 56% and 87% | Population Hoechst High Intensity Objects (%) [1, 6]: 0% | Population Membrane Permeable-Phenotype (%) [1, 6]: 0% and 1% | Population Mitochondria Different-Phenotype (%) [1, 6]: 0% | Population Mitotic Cells (%) [1, 6]: 71% and 66% | Population Normal (%) [1, 6]: 100% | Population Pyknosed Nuclei (%) [1, 6]: 15% and 7% | Population Tubulin-Different-Phenotype (%) [1, 6]: 88% and 92% | Population Apoptotic (%) [1, 7]: 50% and 58% | Population Fragmented Nuclei (%) [1, 7]: 5% and 3% | Population Healthy Nuclei (%) [1, 7]: 85% and 87% | Population Hoechst High Intensity Objects (%) [1, 7]: 0% | Population Membrane Permeable-Phenotype (%) [1, 7]: 1% | Population Mitochondria Different-Phenotype (%) [1, 7]: 0% | Population Mitotic Cells (%) [1, 7]: 50% and 41% | Population Normal (%) [1, 7]: 100% and 99% | Population Pyknosed Nuclei (%) [1, 7]: 10% and 8% | Population Tubulin-Different-Phenotype (%) [1, 7]: 75% and 81% | Population Apoptotic (%) [1, 8]: 54% and 50% | Population Fragmented Nuclei (%) [1, 8]: 8% and 3% | Population Healthy Nuclei (%) [1, 8]: 73% and 92% | Population Hoechst High Intensity Objects (%) [1, 8]: 1% and 0% | Population Membrane Permeable-Phenotype (%) [1, 8]: 2% and 1% | Population Mitochondria Different-Phenotype (%) [1, 8]: 2% and 0% | Population Mitotic Cells (%) [1, 8]: 45% and 50% | Population Normal (%) [1, 8]: 98% and 100% | Population Tubulin-Different-Phenotype (%) [1, 8]: 80% and 90% | Population Apoptotic (%) [1, 9]: 50% and 53% | Population Fragmented Nuclei (%) [1, 9]: 11% and 3% | Population Healthy Nuclei (%) [1, 9]: 79% and 88% | Population Hoechst High Intensity Objects (%) [1, 9]: 0% | Population Membrane Permeable-Phenotype (%) [1, 9]: 0% and 2% | Population Mitochondria Different-Phenotype (%) [1, 9]: 1% and 0% | Population Mitotic Cells (%) [1, 9]: 50% and 46% | Population Normal (%) [1, 9]: 100% | Population Pyknosed Nuclei (%) [1, 9]: 9% and 7% | Population Tubulin-Different-Phenotype (%) [1, 9]: 87% | Population Apoptotic (%) [2, 4]: 48% and 46% | Population Fragmented Nuclei (%) [2, 4]: 3% and 4% | Population Healthy Nuclei (%) [2, 4]: 84% and 85% | Population Hoechst High Intensity Objects (%) [2, 4]: 7% and 5% | Population Membrane Permeable-Phenotype (%) [2, 4]: 5% and 3% | Population Mitochondria Different-Phenotype (%) [2, 4]: 23% and 12% | Population Mitotic Cells (%) [2, 4]: 51% and 53% | Population Normal (%) [2, 4]: 92% and 94% | Population Pyknosed Nuclei (%) [2, 4]: 12% and 10% | Population Tubulin-Different-Phenotype (%) [2, 4]: 50% and 47% | Total Cell Count [2, 4]: 505 and 645 | Population Apoptotic (%) [2, 5]: 40% and 55% | Population Fragmented Nuclei (%) [2, 5]: 4% | Population Healthy Nuclei (%) [2, 5]: 87% and 85% | Population Hoechst High Intensity Objects (%) [2, 5]: 6% and 8% | Population Membrane Permeable-Phenotype (%) [2, 5]: 3% and 4% | Population Mitochondria Different-Phenotype (%) [2, 5]: 11% | Population Mitotic Cells (%) [2, 5]: 59% and 45% | Population Normal (%) [2, 5]: 93% and 91% | Population Pyknosed Nuclei (%) [2, 5]: 8% and 9% | Population Tubulin-Different-Phenotype (%) [2, 5]: 54% and 52% | Total Cell Count [2, 5]: 819 and 669 | Population Apoptotic (%) [2, 6]: 47% and 31% | Population Fragmented Nuclei (%) [2, 6]: 6% and 5% | Population Healthy Nuclei (%) [2, 6]: 83% and 88% | Population Hoechst High Intensity Objects (%) [2, 6]: 7% | Population Membrane Permeable-Phenotype (%) [2, 6]: 1% and 3% | Population Mitochondria Different-Phenotype (%) [2, 6]: 8% and 3% | Population Mitotic Cells (%) [2, 6]: 52% and 68% | Population Normal (%) [2, 6]: 92% | Population Pyknosed Nuclei (%) [2, 6]: 9% and 6% | Population Tubulin-Different-Phenotype (%) [2, 6]: 25% and 24% | Total Cell Count [2, 6]: 778 and 975 | Population Apoptotic (%) [2, 7]: 38% and 37% | Population Fragmented Nuclei (%) [2, 7]: 7% and 8% | Population Healthy Nuclei (%) [2, 7]: 88% and 87% | Population Hoechst High Intensity Objects (%) [2, 7]: 8% and 7% | Population Membrane Permeable-Phenotype (%) [2, 7]: 5% and 4% | Population Mitochondria Different-Phenotype (%) [2, 7]: 3% | Population Mitotic Cells (%) [2, 7]: 61% and 62% | Population Normal (%) [2, 7]: 91% and 92% | Population Pyknosed Nuclei (%) [2, 7]: 4% | Population Tubulin-Different-Phenotype (%) [2, 7]: 35% and 38% | Total Cell Count [2, 7]: 1332 and 988 | Population Apoptotic (%) [2, 8]: 10% and 5% | Population Fragmented Nuclei (%) [2, 8]: 10% and 11% | Population Healthy Nuclei (%) [2, 8]: 85% and 84% | Population Hoechst High Intensity Objects (%) [2, 8]: 8% and 9% | Population Membrane Permeable-Phenotype (%) [2, 8]: 3% and 6% | Population Mitochondria Different-Phenotype (%) [2, 8]: 1% and 0% | Population Mitotic Cells (%) [2, 8]: 89% and 94% | Population Normal (%) [2, 8]: 91% and 90% | Population Pyknosed Nuclei (%) [2, 8]: 3% | Population Tubulin-Different-Phenotype (%) [2, 8]: 10% and 14% | Total Cell Count [2, 8]: 1964 and 2487 | Population Apoptotic (%) [2, 9]: 6% and 16% | Population Fragmented Nuclei (%) [2, 9]: 22% and 20% | Population Healthy Nuclei (%) [2, 9]: 75% and 77% | Population Hoechst High Intensity Objects (%) [2, 9]: 9% and 10% | Population Membrane Permeable-Phenotype (%) [2, 9]: 10% | Population Mitochondria Different-Phenotype (%) [2, 9]: 0% | Population Mitotic Cells (%) [2, 9]: 93% and 83% | Population Normal (%) [2, 9]: 90% and 89% | Population Pyknosed Nuclei (%) [2, 9]: 2% | Population Tubulin-Different-Phenotype (%) [2, 9]: 20% and 21% | Total Cell Count [2, 9]: 3504 and 2430 | Population Apoptotic (%) [3, 4]: 46% and 55% | Population Fragmented Nuclei (%) [3, 4]: 10% and 17% | Population Healthy Nuclei (%) [3, 4]: 63% | Population Hoechst High Intensity Objects (%) [3, 4]: 1% and 0% | Population Membrane Permeable-Phenotype (%) [3, 4]: 10% and 6% | Population Mitochondria Different-Phenotype (%) [3, 4]: 1% and 4% | Population Mitotic Cells (%) [3, 4]: 53% and 44% | Population Normal (%) [3, 4]: 98% and 99% | Population Pyknosed Nuclei (%) [3, 4]: 26% and 18% | Population Tubulin-Different-Phenotype (%) [3, 4]: 15% and 14% | Total Cell Count [3, 4]: 175 and 235 | Population Apoptotic (%) [3, 5]: 43% and 53% | Population Fragmented Nuclei (%) [3, 5]: 11% and 17% | Population Healthy Nuclei (%) [3, 5]: 71% and 78% | Population Hoechst High Intensity Objects (%) [3, 5]: 0% | Population Membrane Permeable-Phenotype (%) [3, 5]: 4% and 3% | Population Mitochondria Different-Phenotype (%) [3, 5]: 3% and 4% | Population Mitotic Cells (%) [3, 5]: 56% and 46% | Population Normal (%) [3, 5]: 100% | Population Tubulin-Different-Phenotype (%) [3, 5]: 21% and 12% | Total Cell Count [3, 5]: 244 and 283 | Population Apoptotic (%) [3, 6]: 52% and 62% | Population Fragmented Nuclei (%) [3, 6]: 6% and 18% | Population Healthy Nuclei (%) [3, 6]: 69% and 67% | Population Hoechst High Intensity Objects (%) [3, 6]: 1% and 0% | Population Membrane Permeable-Phenotype (%) [3, 6]: 12% and 7% | Population Mitochondria Different-Phenotype (%) [3, 6]: 0% and 1% | Population Mitotic Cells (%) [3, 6]: 47% and 37% | Population Normal (%) [3, 6]: 98% and 100% | Population Pyknosed Nuclei (%) [3, 6]: 23% and 14% | Population Tubulin-Different-Phenotype (%) [3, 6]: 20% and 11% | Total Cell Count [3, 6]: 161 and 242 | Population Apoptotic (%) [3, 7]: 65% and 83% | Population Fragmented Nuclei (%) [3, 7]: 16% and 21% | Population Healthy Nuclei (%) [3, 7]: 76% | Population Hoechst High Intensity Objects (%) [3, 7]: 0% | Population Membrane Permeable-Phenotype (%) [3, 7]: 3% and 2% | Population Mitochondria Different-Phenotype (%) [3, 7]: 2% and 0% | Population Mitotic Cells (%) [3, 7]: 35% and 16% | Population Normal (%) [3, 7]: 100% | Population Pyknosed Nuclei (%) [3, 7]: 7% and 2% | Population Tubulin-Different-Phenotype (%) [3, 7]: 20% and 10% | Total Cell Count [3, 7]: 265 and 295 | Population Apoptotic (%) [3, 8]: 53% and 75% | Population Fragmented Nuclei (%) [3, 8]: 9% and 18% | Population Healthy Nuclei (%) [3, 8]: 72% and 73% | Population Hoechst High Intensity Objects (%) [3, 8]: 0% | Population Membrane Permeable-Phenotype (%) [3, 8]: 8% and 4% | Population Mitochondria Different-Phenotype (%) [3, 8]: 1% and 2% | Population Mitotic Cells (%) [3, 8]: 46% and 25% | Population Normal (%) [3, 8]: 100% and 99% | Population Pyknosed Nuclei (%) [3, 8]: 18% and 8% | Population Tubulin-Different-Phenotype (%) [3, 8]: 11% and 7% | Total Cell Count [3, 8]: 175 and 251 | Population Apoptotic (%) [3, 9]: 76% and 100% | Population Fragmented Nuclei (%) [3, 9]: 21% and 26% | Population Healthy Nuclei (%) [3, 9]: 73% and 72% | Population Hoechst High Intensity Objects (%) [3, 9]: 0% | Population Membrane Permeable-Phenotype (%) [3, 9]: 4% and 1% | Population Mitochondria Different-Phenotype (%) [3, 9]: 0% | Population Mitotic Cells (%) [3, 9]: 23% and 0% | Population Normal (%) [3, 9]: 100% | Population Pyknosed Nuclei (%) [3, 9]: 4% and 0% | Population Tubulin-Different-Phenotype (%) [3, 9]: 12% and 3% | Total Cell Count [3, 9]: 292 and 324
